Assay outcomes as filed in PubChem BioAssay.
Shown are actives, neighbours in structure and some others; about 4.4% of the full set was active somewhere.
HSF-1 act – increases HSF-1 driven luciferase reporter signal | activation, % at 9 µM | NIH3T3-HGL HSF-1 luciferase reporter, MG132, 8 h; 100% = twice DMSO control signal | 300,000 compounds, 1.7% hits;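 active means mean replicate activation of at least 50% with a set share of replicates each reaching 50%; inconclusive means only one of those two conditions met; inactive means mean below 50% and too few replicates reaching it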;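 further: 0% = median of the neutral control wells and 100% = twice that signal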
Calb FLC – affects C. albicans growth with fluconazole | C. albicans CaCi-2 + fluconazole, Alamar Blue growth, 48 h | growth inhibition, % (concentration not given with the values) | 300,000 compounds, 0.57% hits;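 active means growth inhibition above about 58% in most replicates, limit read from the data, passing the limit was not always enough; inconclusive means exactly half the replicates above a set limit; inactive means most replicates below a set limit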;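 further: all wells also contain fluconazole at 8 µg/ml as a sub-toxic cotreatment; 0% = median of DMSO wells and 100% = median of geldanamycin control wells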
T cruzi repl – T. cruzi replication inhibition. inhibition, % (no concentration beside the values). T. cruzi beta-gal in NIH3T3, luminescence, 90 h. 300,000 compounds, 1.4% hits;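 active means mean inhibition across valid replicates above about 55%, limit read from the data; inconclusive means mean below that limit but half or more replicates reach it; inactive means mean below it, under half of replicates reach it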;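 further: signal also drops with host cell toxicity which is not excluded here; 0% = plate median of DMSO wells and 100% = zero luminescence signal; higher percent means less beta-gal luminescence so fewer parasites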
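System: NIH/3T3 fibroblasts plus reporter T. cruzi. Medium: DMEM plus 2% FBS. Probe or stimulus: 5000 reporter trypomastigotes per well. Compound: single 50 nL compound addition per well in DMSO. Incubation: co-culture of at least 90 h after 3 h attachment. Detection: GalScreen β-gal luminescence, detergent lysis, 60 min. Evaluation: parasite load inhibition, %.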
HSF1 inh – HSF1 inhibition; NIH3T3-HGL HSE-luciferase, MG132-induced, luminescence 8 h; active compounds read low; activity change, negative = inhibition, % at 7.5 µM (by protocol); 300,000 compounds, 0.77% hits; AID 2098;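 active means more than half of replicate wells show activity change below -50%, luminescence cut by over half; inconclusive means some wells, but at most half, below -50%; inactive means no replicate well below -50%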;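 further: luciferase reports HSF-1 transcriptional activity via heat shock element; 0% = median of DMSO wells and -100% = zero luminescence signal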
HIF act – HIF pathway transcriptional activation | U2OS HRE-luciferase reporter, luminescence; normalized: DMSO 0%, desferrioxamine 100% | 300,000 compounds, 0.32% hits | activation, % at 7.5 µM (by protocol);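 active means mean activation of at least 10% of the iron chelator positive control signal, with at least half of replicates also reaching 10%; inconclusive means mean and replicate majority disagree about reaching 10%; inactive means mean and most replicates under 10%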
Starred values were filed as active, the others as inactive; ? = inconclusive; nt = no result given.

SMILES	HSF-1 act	Calb FLC	T cruzi repl	HSF1 inh	HIF act
O=C(CSc1nc(C2CC2)nc2ccccc12)N1c2ccccc2Sc2ccccc21	12.9	1.0	58.6*	10.9	-0.5
CC1CCN(c2ccc(NC(=O)c3ccc(Br)o3)cc2)CC1	53.2*	26.6	9.8	25.2	1.9
CCOC(=O)C1(CCOc2ccccc2)CCN(Cc2cccc(OC)c2OC)CC1	3.8	21.6	24.0	-6.1	-51.3
O=C(NCCC1=CCCCC1)c1ccc2c(c1)N(Cc1ccccc1)C(=O)CS2	27.4	-19.4	55.7*	20.0	-0.5
Cc1cc2c(cc1C)CN(c1ccccc1)C2	55.5*	-2.9	21.9	25.8	1.3
CCOC(=O)c1cn2nc(-c3ccc(OC)cc3)cc2nc1C1CCN(C(=O)OC(C)(C)C)CC1	21.4	2.1	59.2*	1.7	-0.7
COc1ccc(C(=O)NCC(=O)Nc2cccc(S(=O)(=O)NCc3ccco3)c2)cc1OC	5.7	-2.8	0.2	-5.0	0.3
Cc1c(-c2ccccc2)nc2ccccc2c1C(=O)OCC(=O)Nc1ncc(C(F)(F)F)cc1Cl	0.5	?	8.0	-7.3	-0.1
Clc1cccc(NCc2ccccc2)n1	-11.4	-25.5	-2.2	0.0	1.0
CCNc1ccc(S(=O)(=O)N(C)C)cc1NCC(=O)Nc1ccccc1F	0.8	-31.0	-7.9	-8.0	-1.0
O=C(NNC(=S)NC(=O)c1ccccc1[N+](=O)[O-])c1ccccc1[N+](=O)[O-]	10.6	3.7	-6.0	3.0	-0.5
COc1cccc(C(=O)Nc2sc(C(C)C)cc2C(N)=O)c1OC	-83.9	6.6	9.6	-78.8*	0.5
O=C(CCCn1c(=S)[nH]c2cc3c(cc2c1=O)OCO3)N1CCN(c2ccccc2)CC1	15.1	31.0	23.0	-3.5	0.1
CCOc1ccc(NC2CCCCC2NS(=O)(=O)c2ccccc2)cc1 (stereo not drawn)	-4.0	-22.5	0.5	-2.9	-0.6
O=C(NCCCN1CCCC1)C1CCN(C(=O)c2cc3sccc3n2Cc2ccc(F)cc2)CC1	14.9	-2.2	55.1*	6.5	0.2
Cc1sc(NC(=O)c2ccco2)c(CN2CCN(c3ccccn3)CC2)c1C	40.1	62.0	33.4	27.0	5.4
CCOC(=O)c1c(NC(=O)CSc2nnnn2-c2ccc(OC)cc2)sc(C)c1C	-4.2	-13.0	23.2	-2.8	-0.2
CN(NC1OC(=O)c2ccccc21)c1ccc(Cl)cc1[N+](=O)[O-] (stereo not drawn)	-5.5	-8.8	-17.5	0.1	0.4
Clc1cccc(Cl)c1/C=N\Nc1nccs1	141.7*	-5.0	-26.2	135.7	1.5
S=C(c1ccco1)N1CCOCC1	2.3	nt	nt	2.3	nt
COc1ccc(CNC(=S)N/N=C/c2ccc(O)c(OC)c2)cc1	-10.9	?	-4.0	3.7	20.5*
Oc1ccc(/C=C/c2ccnc3ccccc23)cc1	69.1*	-31.4	-3.3	68.4	3.1
Cn1cc(C(=O)O)c(-c2ccc3c(c2)OCCCO3)n1	-2.8	-7.4	-8.7	-6.4	1.3
COc1ccc(COc2cc(-c3cccc(OC)c3)nc3ccc(NC(C)=O)cc23)cc1	17.8	-10.3	68.3*	5.4	-0.2
COC(=O)c1ccc2c(c1)C(C)(C)C(/C=C/c1ccccc1O)=[N+]2C	32.4	3.4	73.9*	20.3	-2.9
SMILES	HSF-1 act	Calb FLC	T cruzi repl	HSF1 inh	HIF act
CC(Oc1ccc(Cl)cc1Cl)c1nc(-c2ccc(NC(=O)c3ccco3)cc2)no1 (stereo not drawn)	60.9*	-8.5	-11.9	26.8	3.5
COc1ccc(CCN2CC(C(=O)NCc3nc4ccccc4n3C)CCC2=O)cc1 (stereo not drawn)	-9.1	9.8	12.7	-7.9	0.0
Cc1ccccc1C(=O)Nc1nnc(CC(=O)N/N=C/c2ccco2)s1	-84.7	-2.9	9.3	-79.5*	0.3
COc1cccc(-c2c(C#N)c(N)nc3c2c(C)nn3-c2ccccc2)c1O	62.7*	15.3	12.9	52.0	-12.5
Nc1cccc2c1C(=O)N(c1ccccc1)C2=O	21.3	-0.2	-28.7	6.0	nt
OCCN1CCN(CCOc2cccc(Cl)c2)CC1	-16.0	3.3	66.0*	-3.4	0.9
O=C(Cn1c(-c2ccccc2)c[n+]2ccsc12)c1ccc([N+](=O)[O-])cc1	-10.3	-11.0	75.0*	7.6	1.0
CCN(CC)CCN(C(=O)C1CCCCC1)c1nc2cc3c(cc2s1)OCO3	8.3	-13.2	61.1*	6.1	1.9
CCOc1nc2ccccc2cc1C=O	nt	-9.1	0.2	nt	2.4
